Measured values reported in publication PMC9653265 (Journal of medicinal chemistry, 2022).

Key:
hP2X1R = biological target: T1, hP2X1R (Homo sapiens, UniProt P51575); test: cell-based; conditions: CHO-K1, read-out: hP2X1R % inhib.
T1 sequence (P51575 1-399): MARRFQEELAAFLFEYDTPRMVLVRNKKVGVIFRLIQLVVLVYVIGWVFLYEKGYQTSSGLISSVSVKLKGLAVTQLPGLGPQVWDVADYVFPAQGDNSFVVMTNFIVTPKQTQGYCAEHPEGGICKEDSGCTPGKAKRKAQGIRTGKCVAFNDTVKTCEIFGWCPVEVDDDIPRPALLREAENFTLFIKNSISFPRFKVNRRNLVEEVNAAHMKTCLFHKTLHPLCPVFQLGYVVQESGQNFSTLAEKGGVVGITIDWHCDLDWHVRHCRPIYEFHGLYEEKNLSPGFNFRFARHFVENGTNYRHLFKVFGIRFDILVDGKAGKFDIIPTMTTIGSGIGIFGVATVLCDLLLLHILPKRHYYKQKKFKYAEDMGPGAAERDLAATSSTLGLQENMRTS

[1] = test system: 45 receptors, channels, and transporters; test: PDSP off-target binding screen at 45 receptors, channels and transporters; conditions: at 10 μM
[2] = test system: mouse middle cerebral artery occlusion (MCAO) model of ischemic stroke; conditions: mice, 1 mg/kg/day × 3 days, administered 4 h after onset of stroke; cited from earlier work
P2X7R = conditions: cited from earlier work
mP2X4R = conditions: cited from earlier work
[3] = test system: mouse middle cerebral artery occlusion (MCAO) model of ischemic stroke; test: MCAO ischemic stroke model, cerebral infarct volume; type: in vivo
[4] = test system: primary human monocyte-derived macrophages; test: Calcium influx assay on human monocyte-derived macrophages; type: cell-based; conditions: ATP 50 μM, 15 min pretreatment
Summary of the method: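 Monocytes came from fresh whole blood of healthy donors. They were matured 5–7 days in RPMI with GM-CSF (5 ng/mL), then seeded at 10^4 cells/dish for ≥24 h. Cells were loaded with Calbryte 590 AM for 60 min in HBSS/HEPES and washed. They were pretreated 15 min with test compound (0, 0.1, 0.3, 0.6, 1, 3 μM), then stimulated with ATP 50 μM. Confocal images were taken every 6 s for up to 4 min, and peak Ca2+ amplitude was quantified.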

[5] = test system: mouse middle cerebral artery occlusion (MCAO) model of ischemic stroke; test: Rotarod test after MCAO; type: in vivo; conditions: middle-aged mice after MCAO; 4–40 rpm, 5 min; over 4 weeks
Summary of the method: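 Middle-aged male and female C57BL/6 mice underwent 60 min right MCAO. They received test compound or PBS by osmotic minipump for 3 days. Rotarod was done at baseline and on post-MCAO days 2, 7, 14, 21 and 28, 1 h after open-field testing. The rod accelerated 4–40 rpm over 5 min. Each mouse had two trials 30 min apart, and mean latency to fall (s) was used. Data are mean ± S.D.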

[6] = test system: mouse middle cerebral artery occlusion (MCAO) model of ischemic stroke; test: Open-field test after MCAO; type: in vivo; conditions: middle-aged mice after MCAO; vs vehicle; over 4 weeks
Summary of the method: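 The model used 60 min right MCAO in middle-aged male and female C57BL/6 mice. Test compound or PBS vehicle was infused by osmotic minipump for 3 days. Testing was at baseline and on post-MCAO days 2, 7, 14, 21 and 28. Mice started from a corner of a 16″ acrylic box and explored ~10 min. Total photobeam breaks and center-zone break percentage were recorded. This test preceded rotarod by 1 h. Data are mean ± S.D.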

[7] = test system: mouse middle cerebral artery occlusion (MCAO) model of ischemic stroke; test: Novel Object Recognition Task; type: in vivo; conditions: middle-aged mice, 4 weeks after MCAO; dose of 3 mg/kg; p < 0.05 vs Veh
[8] = young adult male mice (8–12 weeks), doses of 1.5 and 3.0 mg/kg/day × 3 days continuous infusion (Alzet minipump), 3 days after stroke, vs Veh
[9] = young adult male mice, 5 mg/kg/day × 3 days continuous infusion, 3 days after stroke, vs Veh

CC(=O)NCc1ccc2ccc3c(c2c1)NC(=O)CC(=O)N3c1cccc(-c2noc(=S)[nH]2)c1 [Compound 21i, N-((2,4-Dioxo-5-(3-(5-thioxo-4,5-dihydro-1,2,4-oxadiazol-3-yl)-phenyl)-2,3,4,5-tetrahydro-1H-naphtho[1,2-b][1,4]diazepin-10-yl)-methyl)acetamide]
inhibition at 30 µM (hP2X1R): ≤ 31%

CCN(CC)CC.O=C1CC(=O)N(c2cccc(-c3noc(=S)[nH]3)c2)c2cc(Br)c3ccccc3c2N1 [Compound 21d, 7-Bromo-5-(3-(5-thioxo-4,5-dihydro-1,2,4-oxadiazol-3-yl)-phenyl)-1,5-dihydro-2H-naphtho[1,2-b][1,4]diazepine-2,4(3H)-dione]
off-target binding at 45 receptors, channels, and transporters [1]: no significant interactions

O=C1CN=C(c2cccc(Br)c2)c2oc3ccccc3c2N1 [Compound 3, 5-(3-bromophenyl)-1,3-dihydro-2H-benzofuro[3,2-e][1,4]diazepin-2-one]
stroke infarct size [2]: reduced

O=C1CC(=O)N(c2cccc(-c3noc(=S)[nH]3)n2)c2ccc3ccccc3c2N1 [Compound 21v, 5-(6-(5-Thioxo-4,5-dihydro-1,2,4-oxadiazol-3-yl)pyridin-2-yl)-1,5-dihydro-2H-naphtho[1,2-b][1,4]diazepine-2,4(3H)-dione]
inhibition at 30 µM (hP2X1R): ≤ 31%

O=C1CC(=O)N(c2cccc(-c3noc(=S)[n-]3)c2)c2ccc3ccccc3c2N1.[Na+] [Compound 5, 5-(3-(5-Thioxo-4,5-dihydro-1,2,4-oxadiazol-3-yl)phenyl)-1,5-dihydro-2H-naphtho[1,2-b][1,4]diazepine-2,4(3H)-dione]
activity at the P2X7R (P2X7R): inactive
potency in blocking mP2X4R effects in vitro compared with hP2X4R (mP2X4R): as potent
off-target binding at 45 receptors, channels, and transporters [1]: no significant interactions

CCN(CC)CC.O=C1CC(=O)N(c2ccnc(-c3noc(=S)[nH]3)c2)c2ccc3ccccc3c2N1 [Compound 21u, 5-(2-(5-Thioxo-4,5-dihydro-1,2,4-oxadiazol-3-yl)pyridin-4-yl)-1,5-dihydro-2H-naphtho[1,2-b][1,4]diazepine-2,4(3H)-dione]
effective dose in murine MCAO ischemic stroke model ([3]; neuroprotective and neuro-rehabilitative properties): 1.5 mg/kg
cortical infarct volume [3, 8]: significantly reduced
total hemispheric infarct volume [3, 8]: significantly reduced
inhibition of ATP-induced increase in calcium influx ([4]; HMDM of healthy subjects): dose-dependent (0–3 μM) inhibition
doses giving a significant decrease of the peak Ca2+ amplitude ([4]; vs ATP only): ≥ 0.6 µM
motor coordination and balance (rotarod) [5]: did not improve
total exploratory behavior (total beam breaks, open-field task) [6]: did not show any differences
learning and memory function (NORT) [7]: significant retention of memory

Cc1ccc2c3c(ccc2c1)N(c1cccc(-c2noc(=S)[n-]2)c1)C(=O)CC(=O)N3.[Na+] [Compound 22c]
cortical infarct volume [3, 9]: not significant
striatal infarct volume [3, 9]: not significant
total hemispheric infarct volume [3, 9]: moderate but significant decrease
off-target binding at 45 receptors, channels, and transporters [1]: no significant interactions
